ChEMBL document CHEMBL1148743, “C1'-cycloalkyl side chain pharmacophore in tetrahydrocannabinols” (J Med Chem, 2007)

What was measured:
Cannabinoid receptor 2 = Cannabinoid receptor 2 (Mus musculus, UniProt P47936); assay: Displacement of [3H]CP-55940 from CB2 receptor in mouse spleen membrane; assay type: cell membranes
Method in brief: (§1)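 CB2 sites are measured with membranes prepared from frozen mouse spleen. Binding is competition against tritiated CP-55,940, run in 96-well filter format, and IC50 values are taken from displacement. Filters are washed in buffer containing 0.5% BSA and counted by scintillation. Ki is the mean of three independent experiments, each run in duplicate.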

Cannabinoid receptor 1 = Cannabinoid receptor 1 (Rattus norvegicus, UniProt P20272); assay: Displacement of [3H]CP-55940 from CB1 receptor in rat brain synaptosomal membrane; assay type: cell membranes
Method in brief: as §1, with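 “Rat forebrain synaptosomal” for “CB2 sites are measured with”, “brains serve as CB1 source.” for “mouse spleen.”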

[1] = Selectivity for mouse CB2 receptor over rat CB1 receptor

Cannabinoid receptor 1, sequence (P20272 whole entry): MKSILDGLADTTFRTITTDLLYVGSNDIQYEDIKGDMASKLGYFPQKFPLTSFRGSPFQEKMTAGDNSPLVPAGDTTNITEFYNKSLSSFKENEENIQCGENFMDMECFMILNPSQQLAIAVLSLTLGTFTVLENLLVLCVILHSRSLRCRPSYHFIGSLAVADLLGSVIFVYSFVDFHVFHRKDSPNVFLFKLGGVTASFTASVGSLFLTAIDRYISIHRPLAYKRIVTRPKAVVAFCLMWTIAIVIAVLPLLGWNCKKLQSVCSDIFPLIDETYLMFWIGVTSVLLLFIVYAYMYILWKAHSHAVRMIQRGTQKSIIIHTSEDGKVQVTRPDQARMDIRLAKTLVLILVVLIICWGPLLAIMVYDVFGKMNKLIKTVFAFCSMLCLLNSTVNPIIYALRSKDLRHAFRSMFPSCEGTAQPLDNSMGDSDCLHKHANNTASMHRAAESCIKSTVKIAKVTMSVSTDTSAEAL
Cannabinoid receptor 2, sequence (P47936 whole entry): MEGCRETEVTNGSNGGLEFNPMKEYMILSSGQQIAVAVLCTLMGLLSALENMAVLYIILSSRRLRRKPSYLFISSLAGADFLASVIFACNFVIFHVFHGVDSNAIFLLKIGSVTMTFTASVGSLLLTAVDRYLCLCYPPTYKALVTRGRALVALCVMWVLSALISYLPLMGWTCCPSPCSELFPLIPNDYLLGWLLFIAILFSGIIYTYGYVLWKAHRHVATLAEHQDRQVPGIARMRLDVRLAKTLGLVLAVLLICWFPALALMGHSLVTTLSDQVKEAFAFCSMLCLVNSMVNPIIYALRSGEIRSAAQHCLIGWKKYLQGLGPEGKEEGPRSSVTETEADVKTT

Row | Structure (SMILES) | Ki (Cannabinoid receptor 2) [nM] | Ki (Cannabinoid receptor 1) [nM] | Selectivity ratio [1]
1 | CCCC/C=C\C1(c2cc(O)c3c(c2)OC(C)(C)[C@@H]2CC=C(C)C[C@@H]32)CCCCC1 | 4.9 | 3.9 | –
2 | CCCCCCCC1(c2cc(O)c3c(c2)OC(C)(C)[C@@H]2CC=C(C)C[C@@H]32)CC1 (relative stereo) | 4.2 | 0.48 | –
3 | CCCC/C=C\C1(c2cc(O)c3c(c2)OC(C)(C)[C@@H]2CC=C(C)C[C@@H]32)CCC1 | 1.2 | 0.93 | –
4 | CCCCCCCc1cc(O)c2c(c1)OC(C)(C)[C@@H]1CC=C(C)C[C@@H]21 | 20.8 | 8.8 | –
5 | CCCC/C=C\C1(c2cc(O)c3c(c2)OC(C)(C)[C@@H]2CC=C(C)C[C@@H]32)CCCC1 (relative stereo) | 1.8 | 0.72 | –
6 | CCCCCCCC1(c2cc(O)c3c(c2)OC(C)(C)[C@@H]2CC=C(C)C[C@@H]32)CCCCC1 | 143 | 13.6 | –
7 | CCCCCCC1(c2cc(O)c3c(c2)OC(C)(C)[C@@H]2CC=C(C)C[C@@H]32)CCC1 | 11.5 | 1.5 | 8
8 | CCCCCCCC1(c2cc(O)c3c(c2)OC(C)(C)[C@@H]2CC=C(C)C[C@@H]32)CCC1 | 52.3 | 2.7 | 20
9 | CCCCCCC1(c2cc(O)c3c(c2)OC(C)(C)[C@@H]2CC=C(C)C[C@@H]32)CCCCC1 | 23.5 | 18.4 | –
10 | CCCC/C=C\C1(c2cc(O)c3c(c2)OC(C)(C)[C@@H]2CC=C(C)C[C@@H]32)CC1 | 1.7 | 1.5 | –
11 | CCCCCCCC1(c2cc(O)c3c(c2)OC(C)(C)[C@@H]2CC=C(C)C[C@@H]32)CCCC1 | 45.5 | 9.9 | –
